ChEMBL document CHEMBL1129609, “Synthesis and antiviral activity evaluation of some new aminoadamantane derivatives. 2” (1996)
Values after ≈ are worked out from the molar mass of the structure shown.

Key:
[1] = system: Human immunodeficiency virus 2; assay: Antiviral activity against HIV-2 virus infected CEM cell lines.; type: functional, CCRF-CEM
[2] = system: CCRF-CEM; assay: Cytotoxicity against CEM cell lines.; type: functional; details: Homo sapiens
[3] = system: Human immunodeficiency virus 1; assay: Antiviral activity against HIV-1 virus infected CEM cell lines.; type: functional, CCRF-CEM
[4] = system: Human alphaherpesvirus 1; assay: Antiviral activity against HSV-1 virus infected HEF cell lines.; type: functional
Outline: (§1)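 Human embryonic fibroblasts, from embryonic lung or embryonic skin-muscle, infected with the virus. Endpoint is the minimum inhibitory concentration that reduces virus-induced cytopathicity by 50%. Values are averages of at least two separate experiments.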

[5] = system: Human alphaherpesvirus 2; assay: Antiviral activity against HSV-2 virus infected HEF cell lines.; type: functional; outline: as §1
[6] = system: Human alphaherpesvirus 1; assay: Antiviral activity against TK-HSV-1 virus infected HEF cell lines.; type: functional; outline: as §1
[7] = system: HEF; assay: Effects on cell morphology of HEF cell lines.; type: functional; details: Homo sapiens
Outline: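 Human embryonic skin-muscle fibroblasts were examined under the microscope for changes in normal cell morphology. The value is the minimum concentration causing a microscopically detectable alteration, averaged from at least two separate experiments.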

[8] = system: Vaccinia virus; assay: Antiviral activity against vaccinia virus infected HEF cell lines.; type: functional; details: Orthopoxvirus vaccinia; outline: as §1
[9] = system: Enterovirus C; assay: Antiviral activity against polio 1 virus infected HeLa cell lines.; type: functional
Outline: (§2)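 Vero (African green monkey kidney), HeLa (human epithelial) or HEL (human embryonic lung) cell monolayers infected with the virus. Readout is the minimum inhibitory concentration that reduces virus-induced cytopathicity by 50%. Values are averages of at least two separate experiments.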

[10] = system: Vesicular stomatitis virus; assay: Antiviral activity against vesicular stomatitis virus infected HeLa cell lines.; type: functional; outline: as §2
[11] = system: Coxsackievirus B4; assay: Antiviral activity against Coxsackie B4 virus infected HeLa cell lines.; type: functional; details: Enterovirus B; outline: as §2
[12] = system: Human betaherpesvirus 5; assay: Antiviral activity against HCMV virus infected HEL cell lines.; type: functional; outline: as §2
[13] = system: Human alphaherpesvirus 3; assay: Antiviral activity against TK+VZV virus infected HEL cell lines.; type: functional; outline: as §2
[14] = system: Human alphaherpesvirus 3; assay: Antiviral activity against TK-VZV virus infected HEL cell lines.; type: functional; outline: as §2
[15] = system: HEL; assay: Inhibition of HEL cell proliferation.; type: functional; details: Homo sapiens
Outline: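 Human embryonic lung fibroblasts were used for the proliferation assay. The value is the concentration that reduces cell proliferation by 50%, averaged from at least two separate experiments.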

[16] = system: MDCK; assay: Antiviral activity tested against influenza A,H1N1 virus infected MDCK cell lines.; type: functional; details: Canis lupus familiaris
[17] = Antiviral activity against influenza A,H3N2 virus infected MDCK cell lines.; type: functional
[18] = system: Influenza B virus; assay: Antiviral activity against influenza B virus infected MDCK cell lines.; type: functional
[19] = system: MDCK; assay: Antiviral activity of compound was tested against morphology virus infec+ted MDCK cell lines.; type: functional; details: Canis lupus familiaris
[20] = system: Semliki Forest virus; assay: Antiviral activity against Semliki forest virus infected Vero cell lines.; type: functional; outline: as §2
[21] = system: Coxsackievirus B4; assay: Antiviral activity against Coxsackie B4 virus infected vero cell lines.; type: functional; details: Enterovirus B; outline: as §2
[22] = system: Vero; assay: Effects on cell morphology of Vero cell lines.; type: functional; details: Chlorocebus sabaeus
Outline: (§3)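 HeLa (human epithelial) or Vero (African green monkey kidney) cells were examined under the microscope for changes in normal morphology. The value is the minimum concentration causing a detectable alteration, averaged from at least two separate experiments.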

[23] = system: Human respirovirus 3; assay: Antiviral activity against parainfluenza 3 virus infected Vero cell lines.; type: functional; outline: as §2
[24] = system: Mammalian orthoreovirus 1; assay: Antiviral activity against Reo 1 virus infected vero cell lines.; type: functional; outline: as §2
[25] = system: Sindbis virus; assay: Antiviral activity against sindbis virus infected Vero cell lines.; type: functional; outline: as §2
[26] = Antiviral activity against influenza A,H2N2 virus infected MDCK cell lines.; type: functional
[27] = system: HeLa; assay: Effects on cell morphology of HeLa cell lines.; type: functional; details: Homo sapiens; outline: as §3
[28] = system: Vesicular stomatitis virus; assay: Antiviral activity against vesicular stomatitis virus infected HEF cell lines.; type: functional; outline: as §1

| SMILES | MIC50 [1] | MIC50 [2] | MIC50 [3] | MIC50 [4] | MIC50 [5] | MIC50 [6] | MIC50 [7] | MIC50 [8] | MIC50 [9] | MIC50 [10] | MIC50 [11] | MIC50 [12] | MIC50 [13] | MIC50 [14] | MIC50 [15] | MIC50 [16] | MIC50 [17] | MIC50 [18] | MIC50 [19] | MIC50 [20] | further results |
| --- | --- | --- | --- | --- | --- | --- | --- | --- | --- | --- | --- | --- | --- | --- | --- | --- | --- | --- | --- | --- | --- |
| CC1(C)CCCN1CC12CC3CC(CC(C3)C1)C2 | > 40 µg/mL | 99 µg/mL (≈ 400 µM) | > 40 µg/mL | > 40 µg/mL | > 40 µg/mL | > 40 µg/mL | 100 µg/mL (≈ 404 µM) | > 40 µg/mL | > 200 µg/mL | 100 µg/mL (≈ 404 µM) | > 200 µg/mL | > 50 µg/mL | > 50 µg/mL | > 50 µg/mL | > 50 µg/mL | > 150 µg/mL | > 87 µg/mL | > 100 µg/mL | > 250 µg/mL | > 200 µg/mL | MIC50 [21]: > 200 µg/mL; MIC50 [22]: > 400 µg/mL; MIC50 [23]: > 200 µg/mL; MIC50 [24]: > 200 µg/mL; MIC50 [25]: > 200 µg/mL; MIC50 [26]: 35 µg/mL (≈ 141 µM); MIC50 [27]: > 400 µg/mL; MIC50 [28]: > 40 µg/mL |
| CC(C)(C)C1CCCN1CC12CC3CC(CC(C3)C1)C2 (stereo not given) | > 40 µg/mL | 72 µg/mL (≈ 261 µM) | > 40 µg/mL | > 100 µg/mL | > 100 µg/mL | > 100 µg/mL | 200 µg/mL (≈ 726 µM) | > 100 µg/mL | > 100 µg/mL | > 100 µg/mL | > 100 µg/mL | > 50 µg/mL | 35 µg/mL (≈ 127 µM) | 20 µg/mL (≈ 72.6 µM) | > 50 µg/mL | > 104 µg/mL | > 100 µg/mL | > 100 µg/mL | > 250 µg/mL | > 200 µg/mL | MIC50 [21]: > 200 µg/mL; MIC50 [22]: 400 µg/mL (≈ 1450 µM); MIC50 [23]: > 200 µg/mL; MIC50 [24]: > 200 µg/mL; MIC50 [25]: > 200 µg/mL; MIC50 [26]: > 100 µg/mL; MIC50 [27]: 200 µg/mL (≈ 726 µM); MIC50 [28]: > 100 µg/mL |
| CN1CCCC1C12CC3CC(CC(C3)C1)C2 (stereo not given) | > 40 µg/mL | 120 µg/mL (≈ 547 µM) | > 40 µg/mL | > 100 µg/mL | > 100 µg/mL | > 100 µg/mL | 200 µg/mL (≈ 912 µM) | > 100 µg/mL | > 400 µg/mL | > 400 µg/mL | > 400 µg/mL | > 50 µg/mL | > 50 µg/mL | > 50 µg/mL | > 50 µg/mL | > 34 µg/mL | 60 µg/mL (≈ 274 µM) | 60 µg/mL (≈ 274 µM) | 250 µg/mL (≈ 1140 µM) | > 400 µg/mL | MIC50 [21]: > 400 µg/mL; MIC50 [22]: > 400 µg/mL; MIC50 [23]: > 400 µg/mL; MIC50 [24]: > 400 µg/mL; MIC50 [25]: > 400 µg/mL; MIC50 [26]: 16.5 µg/mL (≈ 75.2 µM); MIC50 [27]: > 400 µg/mL; MIC50 [28]: > 100 µg/mL |
| C1CCC2(NC1)C1CC3CC(C1)CC2C3 (stereo not given) | > 40 µg/mL | 93 µg/mL (≈ 453 µM) | > 40 µg/mL | 100 µg/mL (≈ 487 µM) | > 200 µg/mL | > 200 µg/mL | 400 µg/mL (≈ 1950 µM) | > 200 µg/mL | > 400 µg/mL | > 400 µg/mL | > 400 µg/mL | > 50 µg/mL | > 50 µg/mL | > 50 µg/mL | > 50 µg/mL | > 35 µg/mL | 43 µg/mL (≈ 209 µM) | 60 µg/mL (≈ 292 µM) | > 250 µg/mL | > 400 µg/mL | MIC50 [21]: > 400 µg/mL; MIC50 [22]: > 400 µg/mL; MIC50 [23]: > 400 µg/mL; MIC50 [24]: > 400 µg/mL; MIC50 [25]: > 400 µg/mL; MIC50 [26]: 0.24 µg/mL (≈ 1.17 µM); MIC50 [27]: > 400 µg/mL; MIC50 [28]: > 200 µg/mL |
| C1COCC2(N1)C1CC3CC(C1)CC2C3 (stereo not given) | > 200 µg/mL | > 200 µg/mL | 158 µg/mL (≈ 762 µM) | > 200 µg/mL | > 200 µg/mL | > 200 µg/mL | > 200 µg/mL | > 200 µg/mL | > 400 µg/mL | > 400 µg/mL | > 400 µg/mL | > 50 µg/mL | > 50 µg/mL | > 50 µg/mL | > 50 µg/mL | 29 µg/mL (≈ 140 µM) | 13 µg/mL (≈ 62.7 µM) | 20 µg/mL (≈ 96.5 µM) | > 250 µg/mL | > 400 µg/mL | MIC50 [21]: > 400 µg/mL; MIC50 [22]: > 400 µg/mL; MIC50 [23]: > 400 µg/mL; MIC50 [24]: > 400 µg/mL; MIC50 [25]: > 400 µg/mL; MIC50 [26]: 1.7 µg/mL (≈ 8.2 µM); MIC50 [27]: > 400 µg/mL; MIC50 [28]: > 200 µg/mL |
